In ChEMBL document CHEMBL4359877, “Identification of benzothiazinones containing an oxime functional moiety as new anti-tuberculosis agents” (Eur J Med Chem, 2019):
Values after ≈ are worked out from the molar mass of the structure shown.

Tests used:
[1] = system: Mycobacterium tuberculosis; test: Antimycobacterial activity against Mycobacterium tuberculosis H37Rv ATCC 27294 assessed as reduction in bacterial cell growth incubated for 7 days by microplate alamar blue assay; assay type: functional; details: H37Rv ATCC 27294, 168 h
In short: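 MABA: H37Rv or clinical MDR isolates (resistant to INH and RFP, Beijing Chest Hospital patients) grown to late log phase in 7H9 with glycerol, Tween 80 and ADC, washed, filtered and frozen. Two-fold compound dilutions with 2 × 10⁵ CFU per well, 37 °C; Alamar blue plus Tween 80 added on day 7, fluorescence (ex 530/em 590) read after 16–24 h. MIC = lowest concentration giving ≥90% fluorescence reduction versus mean of bacterium-only controls; RIF and INH as positive controls.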

[2] = Cytotoxicity against African green monkey Vero cells assessed as reduction in cell viability; assay type: cell-based; details: chlorocebus sabaeus
[3] = AUC (0 to infinity) in ICR mouse at 25 mg/kg, po measured upto 24 hrs by HPLC analysis; assay type: ADME, organism-based; parameters: dose 25 mg/kg, time infinity, route oral; details: in vivo
In short: (§1)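 Female SPF ICR mice, 18–22 g, fasted overnight, 3 per group; single oral dose 25 mg/kg as suspension in 0.5% CMC. Jugular vein blood drawn at 0.25, 0.5, 1, 2, 4, 6, 8 and 24 h; serum deproteinised with acetonitrile, dried, redissolved and quantified by HPLC. AUC, t1/2, Cmax and Tmax taken directly from concentration–time data.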

[4] = Cmax in ICR mouse at 25 mg/kg, po measured upto 24 hrs by HPLC analysis; assay type: ADME, organism-based; parameters: dose 25 mg/kg, route oral; details: in vivo; in short: as §1
[5] = Mutagenicity in Salmonella typhimurium TA102 in presence of S9 fraction by mini-Ames test; assay type: toxicity, subcellular; details: salmonella enterica subsp. enterica serovar typhimurium
[6] = system: Mycobacterium tuberculosis; test: Antituberculosis activity against Mycobacterium tuberculosis H37Rv infected in BALB/C mouse assessed as reduction in log10CFU in lungs at 25 mg/kg, po administered once daily for 5 days per week for a total of 3 weeks started on day 10 post-infection; assay type: functional
[7] = Mutagenicity in Salmonella typhimurium TA102 in absence of S9 fraction by mini-Ames test; assay type: toxicity; details: salmonella enterica subsp. enterica serovar typhimurium
CYP2C9 = CYP2C9 (Homo sapiens, UniProt P11712); test: Inhibition of CYP2C9 (unknown origin); assay type: ADME
Sequence of CYP2C9 (P11712 whole entry): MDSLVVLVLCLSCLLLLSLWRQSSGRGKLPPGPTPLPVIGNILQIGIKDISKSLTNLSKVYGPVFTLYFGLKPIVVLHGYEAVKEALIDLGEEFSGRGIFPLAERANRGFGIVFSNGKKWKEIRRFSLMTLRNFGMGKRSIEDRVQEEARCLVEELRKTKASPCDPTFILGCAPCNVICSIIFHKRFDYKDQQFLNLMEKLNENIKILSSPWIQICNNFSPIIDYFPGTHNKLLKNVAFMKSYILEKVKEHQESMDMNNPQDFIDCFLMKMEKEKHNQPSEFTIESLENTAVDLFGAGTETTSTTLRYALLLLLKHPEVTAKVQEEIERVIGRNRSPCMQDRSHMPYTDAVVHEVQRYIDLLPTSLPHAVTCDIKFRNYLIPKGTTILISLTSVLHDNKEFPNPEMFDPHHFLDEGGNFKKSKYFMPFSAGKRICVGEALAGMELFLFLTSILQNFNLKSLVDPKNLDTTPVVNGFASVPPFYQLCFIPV

CYP2D6 = CYP2D6 (Homo sapiens, UniProt P10635); test: Inhibition of CYP2D6 (unknown origin); assay type: ADME
Sequence of CYP2D6 (P10635 whole entry): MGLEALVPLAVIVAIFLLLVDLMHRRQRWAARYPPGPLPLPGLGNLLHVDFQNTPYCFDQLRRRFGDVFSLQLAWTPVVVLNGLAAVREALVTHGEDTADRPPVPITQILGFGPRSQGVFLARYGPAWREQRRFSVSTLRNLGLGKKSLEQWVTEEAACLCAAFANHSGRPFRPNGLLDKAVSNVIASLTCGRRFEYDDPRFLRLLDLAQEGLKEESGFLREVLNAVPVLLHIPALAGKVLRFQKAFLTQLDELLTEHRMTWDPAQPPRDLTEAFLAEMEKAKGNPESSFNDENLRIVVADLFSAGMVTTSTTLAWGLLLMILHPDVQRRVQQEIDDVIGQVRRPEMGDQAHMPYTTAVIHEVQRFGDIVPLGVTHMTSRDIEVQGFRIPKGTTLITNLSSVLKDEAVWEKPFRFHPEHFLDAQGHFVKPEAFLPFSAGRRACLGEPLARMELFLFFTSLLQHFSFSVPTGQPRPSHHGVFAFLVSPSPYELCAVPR

[8] = Half life in ICR mouse at 25 mg/kg, po measured upto 24 hrs by HPLC analysis; assay type: ADME, organism-based; details: in vivo; in short: as §1
[9] = system: Mycobacterium tuberculosis; test: Antimycobacterial activity against Mycobacterium tuberculosis H37Rv assessed as reduction in bacterial cell growth at 32 ug/ml by Low-oxygen recovery assay; assay type: functional
Cytochrome P450 2C19 = Cytochrome P450 2C19 (Homo sapiens, UniProt P33261); test: Inhibition of CYP2C19 (unknown origin); assay type: ADME
Sequence of Cytochrome P450 2C19 (P33261 whole entry): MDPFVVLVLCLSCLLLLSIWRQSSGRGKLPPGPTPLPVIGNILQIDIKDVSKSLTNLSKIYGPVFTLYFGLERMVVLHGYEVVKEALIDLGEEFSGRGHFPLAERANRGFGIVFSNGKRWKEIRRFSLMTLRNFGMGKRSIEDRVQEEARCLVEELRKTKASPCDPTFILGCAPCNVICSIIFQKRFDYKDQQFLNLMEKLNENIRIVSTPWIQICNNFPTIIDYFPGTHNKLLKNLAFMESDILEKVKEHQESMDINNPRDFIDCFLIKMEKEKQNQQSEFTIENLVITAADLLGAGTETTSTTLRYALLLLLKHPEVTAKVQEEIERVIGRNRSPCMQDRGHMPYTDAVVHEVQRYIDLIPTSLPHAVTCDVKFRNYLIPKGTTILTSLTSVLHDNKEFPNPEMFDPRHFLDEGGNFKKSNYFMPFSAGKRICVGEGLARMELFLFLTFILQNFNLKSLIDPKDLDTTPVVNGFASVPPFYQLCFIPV

[10] = Acute toxicity in Sprague-Dawley rat assessed as death at 2 g/kg, po measured continuously for first 4 hrs followed by every 1 hr for next 24 hrs and subsequent 8 hrs interval for 7 days; assay type: organism-based; details: in vivo, 2000 mg/kg
In short: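 SD rats, 180–220 g, randomised, ten per group, food withheld overnight. Single oral dose of 2 g/kg suspended in 5% CMC; controls given vehicle only. Watched continuously for 4 h, hourly for the next 24 h, then every 8 h through day 7 for deaths or changes. Read-out is survivors/total at 7 days.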

[11] = biological target: Voltage-gated inwardly rectifying potassium channel KCNH2 (Homo sapiens, UniProt Q12809); test: Inhibition of human ERG transfected in HEK293 cells by whole-cell patch clamp method; assay type: cell-based; details: hek293
Sequence of Voltage-gated inwardly rectifying potassium channel KCNH2 (Q12809 whole entry): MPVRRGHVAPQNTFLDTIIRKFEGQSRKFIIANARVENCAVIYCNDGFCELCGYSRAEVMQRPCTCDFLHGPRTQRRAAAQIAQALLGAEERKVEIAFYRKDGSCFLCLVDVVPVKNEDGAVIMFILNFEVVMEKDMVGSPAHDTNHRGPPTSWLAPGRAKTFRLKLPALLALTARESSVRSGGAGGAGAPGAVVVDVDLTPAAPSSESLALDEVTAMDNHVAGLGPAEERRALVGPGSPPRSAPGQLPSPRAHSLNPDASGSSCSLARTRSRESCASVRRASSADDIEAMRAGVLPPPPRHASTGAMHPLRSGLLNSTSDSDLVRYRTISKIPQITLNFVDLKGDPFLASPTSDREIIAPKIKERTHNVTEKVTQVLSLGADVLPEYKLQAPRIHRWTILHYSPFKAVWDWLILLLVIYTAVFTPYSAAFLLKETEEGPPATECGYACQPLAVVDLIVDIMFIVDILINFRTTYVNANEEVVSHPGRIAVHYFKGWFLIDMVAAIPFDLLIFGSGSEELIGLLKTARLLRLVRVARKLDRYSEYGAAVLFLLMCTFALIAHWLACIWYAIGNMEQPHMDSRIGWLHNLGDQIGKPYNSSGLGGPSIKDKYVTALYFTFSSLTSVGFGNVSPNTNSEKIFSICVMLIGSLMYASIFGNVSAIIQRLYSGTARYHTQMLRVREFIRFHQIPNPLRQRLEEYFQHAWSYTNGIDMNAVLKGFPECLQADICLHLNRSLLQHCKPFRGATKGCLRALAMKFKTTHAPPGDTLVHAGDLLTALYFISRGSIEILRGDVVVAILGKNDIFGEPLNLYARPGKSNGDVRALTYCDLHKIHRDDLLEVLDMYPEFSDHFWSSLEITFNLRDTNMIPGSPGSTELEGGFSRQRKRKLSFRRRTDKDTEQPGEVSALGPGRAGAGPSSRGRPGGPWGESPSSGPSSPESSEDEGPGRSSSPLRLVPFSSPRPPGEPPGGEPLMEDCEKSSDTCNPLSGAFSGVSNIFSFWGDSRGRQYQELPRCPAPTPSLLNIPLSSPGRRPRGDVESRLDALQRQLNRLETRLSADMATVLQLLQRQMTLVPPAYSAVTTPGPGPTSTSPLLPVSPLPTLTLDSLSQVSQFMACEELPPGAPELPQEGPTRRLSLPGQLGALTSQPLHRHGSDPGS

[12] = Mutagenicity in Salmonella typhimurium TA100 in presence of S9 fraction by mini-Ames test; assay type: toxicity, subcellular; details: salmonella enterica subsp. enterica serovar typhimurium
CYP3A4 = CYP3A4 (Homo sapiens, UniProt P08684); test: Inhibition of CYP3A4 (unknown origin); assay type: ADME
Sequence of CYP3A4 (P08684 whole entry): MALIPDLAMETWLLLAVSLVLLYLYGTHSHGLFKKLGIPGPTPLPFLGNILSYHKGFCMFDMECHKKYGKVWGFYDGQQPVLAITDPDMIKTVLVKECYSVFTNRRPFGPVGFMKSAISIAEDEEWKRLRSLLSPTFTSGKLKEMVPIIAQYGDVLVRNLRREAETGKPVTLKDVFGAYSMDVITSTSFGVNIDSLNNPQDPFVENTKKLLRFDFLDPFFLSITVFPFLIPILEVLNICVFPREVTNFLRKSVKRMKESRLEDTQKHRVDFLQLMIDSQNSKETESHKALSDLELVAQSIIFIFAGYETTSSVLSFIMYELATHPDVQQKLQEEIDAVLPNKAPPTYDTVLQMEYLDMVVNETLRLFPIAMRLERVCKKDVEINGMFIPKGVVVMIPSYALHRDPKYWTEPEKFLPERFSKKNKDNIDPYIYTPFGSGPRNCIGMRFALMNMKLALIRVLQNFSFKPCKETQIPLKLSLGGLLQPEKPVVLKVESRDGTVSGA

[13] = system: Mycobacterium tuberculosis; test: Antituberculosis activity against Mycobacterium tuberculosis H37Rv infected in BALB/C mouse assessed as colony forming unit in lungs at 25 mg/kg, po administered once daily via gavage for 5 days per week for 3 weeks starting from 10 days post-infection (reference value: 6.44 +/- 0.34); assay type: functional
[14] = system: Mycobacterium tuberculosis; test: Antimycobacterial activity against Mycobacterium tuberculosis H37Rv assessed as reduction in bacterial cell growth by Low-oxygen recovery assay; assay type: functional
[15] = Tmax in ICR mouse at 25 mg/kg, po measured upto 24 hrs by HPLC analysis; assay type: ADME, organism-based; details: in vivo; in short: as §1
[16] = Mutagenicity in Salmonella typhimurium TA100 in absence of S9 fraction by mini-Ames test; assay type: toxicity; details: salmonella enterica subsp. enterica serovar typhimurium
CYP1A2 = biological target: T1, CYP1A2 (Homo sapiens, UniProt P05177); test: Inhibition of CYP1A2 (unknown origin); assay type: ADME
T1 sequence (P05177 whole entry): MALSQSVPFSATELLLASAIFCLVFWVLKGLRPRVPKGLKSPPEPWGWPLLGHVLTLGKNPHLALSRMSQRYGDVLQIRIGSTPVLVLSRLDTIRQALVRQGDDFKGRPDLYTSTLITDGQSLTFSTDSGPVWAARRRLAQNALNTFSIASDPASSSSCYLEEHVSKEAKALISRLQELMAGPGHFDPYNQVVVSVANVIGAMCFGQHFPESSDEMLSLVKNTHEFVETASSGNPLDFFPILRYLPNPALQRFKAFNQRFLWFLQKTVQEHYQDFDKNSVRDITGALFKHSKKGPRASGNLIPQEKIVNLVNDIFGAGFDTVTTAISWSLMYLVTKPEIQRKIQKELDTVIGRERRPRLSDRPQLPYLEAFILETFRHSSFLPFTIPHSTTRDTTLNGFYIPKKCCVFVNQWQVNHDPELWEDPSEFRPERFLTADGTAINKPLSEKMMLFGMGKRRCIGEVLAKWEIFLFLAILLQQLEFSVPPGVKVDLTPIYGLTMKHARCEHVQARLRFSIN

[17] = MRT in ICR mouse at 25 mg/kg, po measured upto 24 hrs by HPLC analysis; assay type: ADME, organism-based; details: in vivo; in short: as §1

CON=C1CC(CN2CCN(c3nc(=O)c4cc(C(F)(F)F)cc([N+](=O)[O-])c4s3)CC2)C1 (configuration not stated)
MIC90 [1]: 0.023 µg/mL (≈ 0.0488 µM)

CON=C1CCC(CN2CC(C)N(c3nc(=O)c4cc(C(F)(F)F)cc([N+](=O)[O-])c4s3)CC2C)CC1 (configuration not stated)
MIC90 [1]: 0.031 µg/mL (≈ 0.0588 µM)

CCON=C1CCC(CN2C(C)CN(c3nc(=O)c4cc(C(F)(F)F)cc([N+](=O)[O-])c4s3)CC2C)CC1 (configuration not stated)
MIC90 [1]: < 0.016 µg/mL | CC50 [2]: 60.5 µg/mL (≈ 112 µM)

CCO/N=C(\C)CCN1CCN(c2nc(=O)c3cc(C(F)(F)F)cc([N+](=O)[O-])c3s2)CC1
MIC90 [1]: < 0.016 µg/mL | CC50 [2]: > 64 µg/mL

CCON=C1CCC(CN2CCN(c3nc(=O)c4cc(C(F)(F)F)cc([N+](=O)[O-])c4s3)[C@H](C)C2)CC1 (some centres not stated)
MIC90 [1]: < 0.016 µg/mL | CC50 [2]: > 64 µg/mL

CCON=C1CC(CN2CCN(c3nc(=O)c4cc(C(F)(F)F)cc([N+](=O)[O-])c4s3)CC2C)C1 (configuration not stated)
MIC90 [1]: 0.052 µg/mL (≈ 0.104 µM)

CCON=C1CC(CN2CCN(c3nc(=O)c4cc(C(F)(F)F)cc([N+](=O)[O-])c4s3)CC2)C1 (configuration not stated)
MIC90 [1]: < 0.016 µg/mL | CC50 [2]: > 64 µg/mL

CON=C1CC(CN2C(C)CN(c3nc(=O)c4cc(C(F)(F)F)cc([N+](=O)[O-])c4s3)CC2C)C1 (configuration not stated)
MIC90 [1]: 0.066 µg/mL (≈ 0.132 µM)

CCON=C1CCC(CN2CCN(c3nc(=O)c4cc(C(F)(F)F)cc([N+](=O)[O-])c4s3)CC2C)CC1 (configuration not stated)
MIC90 [1]: < 0.016 µg/mL | CC50 [2]: > 64 µg/mL

CON=C1CCC(CN2CCN(c3nc(=O)c4cc(C(F)(F)F)cc([N+](=O)[O-])c4s3)CC2C)CC1 (configuration not stated)
MIC90 [1]: < 0.016 µg/mL | CC50 [2]: > 64 µg/mL

CCO/N=C(/C)CCN1CCC2(CCN(c3nc(=O)c4cc(C(F)(F)F)cc([N+](=O)[O-])c4s3)CC2)C1
MIC90 [1]: 0.241 µg/mL (≈ 0.457 µM)

CCON=C1CCC(CN2CCN(c3nc(=O)c4cc(C(F)(F)F)cc([N+](=O)[O-])c4s3)CC2)CC1 (configuration not stated)
AUC(0-inf) [3]: 40600 ng·h/mL | Cmax [4]: 15200 ng/mL | Activity [5]: Non-Toxic | Activity [6]: 4.44 log10CFU | Activity [7]: Non-Toxic | IC50 (CYP2C9): > 10 µM | IC50 (CYP2D6): > 10 µM | half-life [8]: 2.29 h | inhibition at 32 µg/mL [9]: 79% | MIC90 [1]: < 0.016 µg/mL | IC50 (Cytochrome P450 2C19): > 10 µM | Activity [10]: Non-Toxic | IC50 [11]: 38.9 µM | Activity [12]: Non-Toxic | IC50 (CYP3A4): > 10 µM | Activity [13]: 2 log10CFU | MIC [14]: > 32 µg/mL | Tmax [15]: 0.25 h | Activity [16]: Non-Toxic | CC50 [2]: > 64 µg/mL | IC50 (CYP1A2): > 10 µM | MRT [17]: 2.3 h

C/C(CCN1CCN(c2nc(=O)c3cc(C(F)(F)F)cc([N+](=O)[O-])c3s2)CC1)=N\OCc1ccccc1
MIC90 [1]: < 0.016 µg/mL | CC50 [2]: > 64 µg/mL

CO/N=C(/C)CCN1CCC2(CCN(c3nc(=O)c4cc(C(F)(F)F)cc([N+](=O)[O-])c4s3)CC2)C1
MIC90 [1]: 0.469 µg/mL (≈ 0.913 µM)

CON=C1CCC(CN2C(C)CN(c3nc(=O)c4cc(C(F)(F)F)cc([N+](=O)[O-])c4s3)CC2C)CC1 (configuration not stated)
MIC90 [1]: < 0.016 µg/mL | CC50 [2]: > 64 µg/mL

NNC(=O)c1ccncc1 [ISONIAZID]
MIC90 [1]: 0.031 µg/mL (≈ 0.226 µM) | Activity [13]: 1.76 log10CFU

CO[C@H]1/C=C/O[C@@]2(C)Oc3c(C)c(O)c4c(O)c(c(/C=N/N5CCN(C)CC5)c(O)c4c3C2=O)NC(=O)/C(C)=C\C=C\[C@H](C)[C@H](O)[C@@H](C)[C@@H](O)[C@@H](C)[C@H](OC(C)=O)[C@@H]1C [RIFAMPIN]
MIC90 [1]: 0.078 µg/mL (≈ 0.0948 µM)
